ChEMBL document CHEMBL2203146, “Search for anticonvulsant and analgesic active derivatives of dihydrofuran-2(3H)-one” (Bioorg Med Chem, 2012)
Calls of active or inactive are those of the source.

Tests used:
Rattus norvegicus [1] = assay: Anticonvulsant activity in Sprague-Dawley rat assessed as protection against maximal electroshock-induced seizures at 30 mg/kg, po after 2 hrs; format: functional, organism-based; set-up: dose 30 mg/kg
Summary of the method: (§1)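 Male Sprague-Dawley rats (100–150 g), compound given orally at 30 mg/kg, dissolved in saline or suspended in 0.5% methylcellulose. Maximal electroshock seizures elicited with 60-cycle alternating current. Result recorded as number protected/number tested at each time point.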

Mus musculus [2] = assay: Anticonvulsant activity in albino CF1 mouse assessed as protection against maximal electroshock-induced seizures at 100 mg/kg, ip after 0.5 hr; format: functional, organism-based; set-up: dose 100 mg/kg
Summary of the method: (§2)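 Male albino CF No. 1 mice (18–25 g) dosed ip at 30, 100 and 300 mg/kg in saline or 0.5% methylcellulose, tested 15, 30, 60 and 240 min after dosing. Maximal electroshock seizures elicited with 60-cycle alternating current. Scored as animals protected/animals tested, small qualitative groups.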

Rattus norvegicus [3] = assay: Neurotoxicity in Sprague-Dawley rat assessed as […] at 30 mg/kg, po after 1 hr […]; format: toxicity, organism-based; set-up: dose 30 mg/kg, route oral; details: in vivo
Mus musculus [4] = assay: Anticonvulsant activity in albino CF1 mouse assessed as protection against maximal electroshock-induced seizures at 100 mg/kg, ip after 4 hrs; format: functional, organism-based; set-up: dose 100 mg/kg; summary of the method: as §2
Rattus norvegicus [5] = assay: Neurotoxicity in Sprague-Dawley rat assessed as minimal motor impairment at 30 mg/kg, po after 4 hrs by rotorod test; format: toxicity, organism-based; set-up: dose 30 mg/kg, route oral; details: in vivo
Mus musculus [6] = assay: Anticonvulsant activity in albino CF1 mouse assessed as protection against maximal electroshock-induced seizures at 300 mg/kg, ip after 0.5 hr; format: functional, organism-based; set-up: dose 300 mg/kg; summary of the method: as §2
Mus musculus [7] = assay: Neurotoxicity in albino CF1 mouse assessed as minimal motor impairment at 300 mg/kg, ip after 4 hrs by rotorod test; format: toxicity, organism-based; set-up: dose 300 mg/kg, route intraperitoneal; details: in vivo
Summary of the method: (§3)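 Rotarod in male CF No. 1 mice after ip dosing (30, 100, 300 mg/kg; saline or 0.5% methylcellulose) at 15–240 min. Knurled plastic rod, 1-inch diameter, 6 rpm. Toxicity means failing to stay on for 1 min on three successive attempts. Recorded as toxic/tested.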

Mus musculus [8] = assay: Neurotoxicity in albino CF1 mouse assessed as minimal motor impairment at 100 mg/kg, ip after 0.5 hr by rotorod test; format: toxicity, organism-based; set-up: dose 100 mg/kg, route intraperitoneal; details: in vivo; summary of the method: as §3
Rattus norvegicus [9] = assay: Anticonvulsant activity in Sprague-Dawley rat assessed as protection against maximal electroshock-induced seizures at 30 mg/kg, po after 0.25 hr; format: functional, organism-based; set-up: dose 30 mg/kg; summary of the method: as §1
Rattus norvegicus [10] = assay: Anticonvulsant activity in Sprague-Dawley rat assessed as protection against maximal electroshock-induced seizures at 30 mg/kg, po after 4 hrs; format: functional, organism-based; set-up: dose 30 mg/kg; summary of the method: as §1
Mus musculus [11] = assay: Anticonvulsant activity in albino CF1 mouse assessed as protection against maximal electroshock-induced seizures at 100 mg/kg, ip after 1 hr; format: functional, organism-based; set-up: dose 100 mg/kg; summary of the method: as §2
Mus musculus [12] = assay: Anticonvulsant activity in albino CF1 mouse assessed as protection against maximal electroshock-induced seizures at 300 mg/kg, ip after 4 hrs; format: functional, organism-based; set-up: dose 300 mg/kg; summary of the method: as §2
Mus musculus [13] = assay: Neurotoxicity in albino CF1 mouse assessed as minimal motor impairment at 100 mg/kg, ip after 0.25 hr by rotorod test; format: toxicity, organism-based; set-up: dose 100 mg/kg, route intraperitoneal; details: in vivo; summary of the method: as §3
Rattus norvegicus [14] = assay: Neurotoxicity in Sprague-Dawley rat assessed as minimal motor impairment at 30 mg/kg, po after 0.5 hr by rotorod test; format: toxicity, organism-based; set-up: dose 30 mg/kg, route oral; details: in vivo
Mus musculus [15] = assay: Neurotoxicity in albino CF1 mouse assessed as minimal motor impairment at 100 mg/kg, ip after 4 hrs by rotorod test; format: toxicity, organism-based; set-up: dose 100 mg/kg, route intraperitoneal; details: in vivo; summary of the method: as §3
Mus musculus [16] = assay: Neurotoxicity in albino CF1 mouse assessed as minimal motor impairment at 100 mg/kg, ip after 1 hr by rotorod test; format: toxicity, organism-based; set-up: dose 100 mg/kg, route intraperitoneal; details: in vivo; summary of the method: as §3
Rattus norvegicus [17] = assay: Anticonvulsant activity in Sprague-Dawley rat assessed as protection against maximal electroshock-induced seizures at 30 mg/kg, po after 0.5 hr; format: functional, organism-based; set-up: dose 30 mg/kg; summary of the method: as §1
Mus musculus [18] = assay: Neurotoxicity in albino CF1 mouse assessed as minimal motor impairment at 300 mg/kg, ip after 0.5 hr by rotorod test; format: toxicity, organism-based; set-up: dose 300 mg/kg, route intraperitoneal; details: in vivo; summary of the method: as §3
Rattus norvegicus [19] = assay: Anticonvulsant activity in Sprague-Dawley rat assessed as protection against maximal electroshock-induced seizures at 30 mg/kg, po after 1 hr; format: functional, organism-based; set-up: dose 30 mg/kg; summary of the method: as §1
Mus musculus [20] = assay: Anticonvulsant activity in albino CF1 mouse assessed as protection against subcutaneous metrazol-induced seizures at 30 to 300 mg/kg, ip after 0.5 to 4 hrs; format: functional, organism-based
Summary of the method: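 CF No. 1 male mice dosed ip at 30, 100 or 300 mg/kg (saline or 0.5% methylcellulose), then given pentetrazole 85 mg/kg sc as 0.5% solution in posterior midline. Watched 30 min. Protection means no threshold seizure (single clonic spasm episode of at least 5 s). Expressed as protected/tested.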

Rattus norvegicus [21] = assay: Neurotoxicity in Sprague-Dawley rat assessed as […] at 30 mg/kg, po after 0.25 hr […]; format: toxicity, organism-based; set-up: dose 30 mg/kg, route oral; details: in vivo
Mus musculus [22] = assay: Anticonvulsant activity in albino CF1 mouse assessed as protection against maximal electroshock-induced seizures at 100 mg/kg, ip after 0.25 hr; format: functional, organism-based; set-up: dose 100 mg/kg; summary of the method: as §2
Rattus norvegicus [23] = assay: Neurotoxicity in Sprague-Dawley rat assessed as […] at 30 mg/kg, po after 2 hrs […]; format: toxicity, organism-based; set-up: dose 30 mg/kg, route oral; details: in vivo
Mus musculus [24] = assay: Anticonvulsant activity in albino CF1 mouse assessed as protection against 6 Hz psychomotor seizure at 100 mg/kg, ip after 4 hrs by minimal clonic seizure test; format: functional, organism-based; set-up: dose 100 mg/kg
Summary of the method: (§4)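 Male albino CF No. 1 mice, 18–25 g. Compound dissolved in saline or suspended in 0.5% methylcellulose and given ip beforehand. Corneal stimulation with 0.2 ms monopolar rectangular pulses at 6 Hz for 3 s from a constant-current device. Mice restrained during stimulation, then released and observed for the minimal clonic seizure and automatistic behaviour.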

Mus musculus [25] = assay: Anticonvulsant activity in albino CF1 mouse assessed as protection against 6 Hz psychomotor seizure at 100 mg/kg, ip after 0.5 hr by minimal clonic seizure test; format: functional, organism-based; set-up: dose 100 mg/kg; summary of the method: as §4
Mus musculus [26] = assay: Anticonvulsant activity in albino CF1 mouse assessed as protection against 6 Hz psychomotor seizure at 100 mg/kg, ip after 0.25 hr by minimal clonic seizure test; format: functional, organism-based; set-up: dose 100 mg/kg; summary of the method: as §4
Mus musculus [27] = assay: […] activity in ip dosed albino CF1 mouse assessed as inhibition of phenylbenzoquinone-induced writhing administered after 30 mins prior challenge; format: functional
Summary of the method: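 Male Albino Swiss (CD-1) mice, 6-8 per dose. Compound given ip in 0.5% methylcellulose. 30 min later, 0.25 ml of 0.02% phenylbenzoquinone injected. After 5 min, writhes counted over 10 min. % effect = (vehicle mean − drug mean)/vehicle mean × 100. ED50 derived; Student's t-test.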

Mus musculus [28] = assay: Anticonvulsant activity in albino CF1 mouse assessed as protection against 6 Hz psychomotor seizure at 100 mg/kg, ip after 2 hrs by minimal clonic seizure test; format: functional, organism-based; set-up: dose 100 mg/kg; summary of the method: as §4
Mus musculus [29] = assay: Anticonvulsant activity in albino CF1 mouse assessed as protection against 6 Hz psychomotor seizure at 100 mg/kg, ip after 1 hr by minimal clonic seizure test; format: functional, organism-based; set-up: dose 100 mg/kg; summary of the method: as §4

C/C(Nc1ccccc1)=C1\CCOC1=O
Activity (Rattus norvegicus [1]): inactive | Activity (Mus musculus [2]): inactive | Activity (Rattus norvegicus [3]): Non-toxic | Activity (Mus musculus [4]): inactive | Activity (Rattus norvegicus [5]): Non-toxic | Activity (Mus musculus [6]): Active | Activity (Mus musculus [7]): Non-toxic | Activity (Mus musculus [8]): Non-toxic | Activity (Rattus norvegicus [9]): inactive | Activity (Rattus norvegicus [10]): inactive | Activity (Mus musculus [11]): inactive | Activity (Mus musculus [12]): inactive | Activity (Mus musculus [13]): Non-toxic | Activity (Rattus norvegicus [14]): Non-toxic | Activity (Mus musculus [15]): Non-toxic | Activity (Mus musculus [16]): Non-toxic | Activity (Rattus norvegicus [17]): inactive | Activity (Mus musculus [18]): Toxic | Activity (Rattus norvegicus [19]): inactive | Activity (Mus musculus [20]): inactive | Activity (Rattus norvegicus [21]): Non-toxic | Activity (Mus musculus [22]): Active | Activity (Rattus norvegicus [23]): Non-toxic

NC(=O)c1ccccc1OC1CCOC1=O (racemic)
Activity (Mus musculus [2]): inactive | Activity (Mus musculus [4]): inactive | Activity (Mus musculus [6]): inactive | Activity (Mus musculus [24]): inactive | Activity (Mus musculus [7]): Non-toxic | Activity (Mus musculus [8]): Non-toxic | Activity (Mus musculus [25]): inactive | Activity (Mus musculus [26]): inactive | ED50 (Mus musculus [27]): 7.9 mg/kg | Activity (Mus musculus [12]): inactive | Activity (Mus musculus [15]): Non-toxic | Activity (Mus musculus [18]): Non-toxic | Activity (Mus musculus [28]): inactive | Activity (Mus musculus [20]): inactive | Activity (Mus musculus [29]): inactive
